Results taken from ChEMBL document CHEMBL3526002, “Tissue distribution and identification of radioactivity components at elimination phase after oral administration of [¹⁴C]CS-1036, an α-amylase inhibitor, to rats” (Drug Metab Dispos, 2013).

Tests used:
Set-up in all cases: dose 5 mg/kg, dosed compound name [14C]CS-1036, route oral
Settings in all cases: in vivo
[1] = test system: Zone of skin; test: Drug uptake in albino F344/DuCrlCrlj rat skin at 5 mg/kg, po after 168 hrs by liquid scintillation counting; format: ADME, organism-based
[2] = Drug uptake in albino F344/DuCrlCrlj rat testis at 5 mg/kg, po after 168 hrs by liquid scintillation counting; format: ADME, organism-based
[3] = Drug uptake in albino F344/DuCrlCrlj rat epididymis assessed as ng equivalent of CS-1036 at 5 mg/kg, po after 336 hrs by liquid scintillation counting; format: ADME, organism-based
[4] = test system: Blood; test: Drug uptake in albino F344/DuCrlCrlj rat blood at 5 mg/kg, po after 4 hrs by liquid scintillation counting; format: ADME, organism-based
Procedure, shortened: (§1)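 Male F344/DuCrlCrlj rats (159–167 g; n = 3 per time point) received a single oral dose of [14C]CS-1036 at 5 mg/kg. Blood was taken from the abdominal aorta at 1, 4, 8, 24, 72, 168 and 336 h. Radioactivity was counted by LSC with external-standard efficiency correction. Results were converted to ng equivalent of CS-1036/ml using specific activity and sample volume, and reported as mean + S.D.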

[5] = Drug uptake in albino F344/DuCrlCrlj rat bone marrow at 5 mg/kg, po after 336 hrs by liquid scintillation counting; format: ADME, organism-based
[6] = test system: Plasma; test: Drug uptake in albino F344/DuCrlCrlj rat plasma at 5 mg/kg, po after 1 hr by liquid scintillation counting; format: ADME, organism-based
[7] = test system: Cerebrum; test: Drug uptake in albino F344/DuCrlCrlj rat cerebrum at 5 mg/kg, po after 8 hrs by liquid scintillation counting; format: ADME, organism-based
Procedure, shortened: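 Single oral [14C]CS-1036 at 5 mg/kg was given to male rats (159–167 g; n = 3). Cerebrum was collected after aortic bleeding at 1, 4, 8, 24, 72, 168 or 336 h, weighed, and homogenized in 2 volumes of saline. A 0.5 ml aliquot was solubilized in Soluene-350 and counted by LSC with external-standard correction. Results are in ng equivalent/g tissue from specific activity and sample weight.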

[8] = Drug uptake in albino F344/DuCrlCrlj rat mandibular gland assessed as ng equivalent of CS-1036 at 5 mg/kg, po after 8 hrs by liquid scintillation counting; format: ADME, organism-based
[9] = test system: Small intestine; test: Drug uptake in albino F344/DuCrlCrlj rat small intestine assessed as ng equivalent of CS-1036 at 5 mg/kg, po after 4 hrs by liquid scintillation counting; format: ADME, organism-based
[10] = test system: Lung; test: Drug uptake in albino F344/DuCrlCrlj rat lung at 5 mg/kg, po after 8 hrs by liquid scintillation counting; format: ADME, organism-based
[11] = test system: Cerebellum; test: Drug uptake in albino F344/DuCrlCrlj rat cerebellum at 5 mg/kg, po after 4 hrs by liquid scintillation counting; format: ADME, organism-based
[12] = test system: Heart; test: Drug uptake in albino F344/DuCrlCrlj rat heart at 5 mg/kg, po after 24 hrs by liquid scintillation counting; format: ADME, organism-based
[13] = test system: Small intestine; test: Drug uptake in albino F344/DuCrlCrlj rat small intestine at 5 mg/kg, po after 336 hrs by liquid scintillation counting; format: ADME, organism-based
[14] = test system: Harderian gland; test: Drug uptake in albino F344/DuCrlCrlj rat harderian gland assessed as ng equivalent of CS-1036 at 5 mg/kg, po after 168 hrs by liquid scintillation counting; format: ADME, organism-based
[15] = test system: Small intestine; test: Drug uptake in albino F344/DuCrlCrlj rat small intestine at 5 mg/kg, po after 168 hrs by liquid scintillation counting; format: ADME, organism-based
[16] = Drug uptake in albino F344/DuCrlCrlj rat skeletal muscle at 5 mg/kg, po after 4 hrs by liquid scintillation counting; format: ADME, organism-based, Muscle tissue
[17] = Drug uptake in albino F344/DuCrlCrlj rat testis assessed as ng equivalent of CS-1036 at 5 mg/kg, po after 336 hrs by liquid scintillation counting; format: ADME, organism-based
[18] = Drug uptake in albino F344/DuCrlCrlj rat thyroid gland at 5 mg/kg, po after 72 hrs by liquid scintillation counting; format: ADME, organism-based
[19] = test system: Cerebellum; test: Drug uptake in albino F344/DuCrlCrlj rat cerebellum assessed as ng equivalent of CS-1036 at 5 mg/kg, po after 1 hr by liquid scintillation counting; format: ADME, organism-based
[20] = test system: Stomach; test: Drug uptake in albino F344/DuCrlCrlj rat stomach assessed as ng equivalent of CS-1036 at 5 mg/kg, po after 168 hrs by liquid scintillation counting; format: ADME, organism-based
[21] = test system: Aorta; test: Drug uptake in albino F344/DuCrlCrlj rat aorta assessed as ng equivalent of CS-1036 at 5 mg/kg, po after 1 hr by liquid scintillation counting; format: ADME, organism-based
[22] = test system: Large intestine; test: Drug uptake in albino F344/DuCrlCrlj rat large intestine assessed as ng equivalent of CS-1036 at 5 mg/kg, po after 8 hrs by liquid scintillation counting; format: ADME, organism-based
[23] = test system: Harderian gland; test: Drug uptake in albino F344/DuCrlCrlj rat harderian gland assessed as ng equivalent of CS-1036 at 5 mg/kg, po after 336 hrs by liquid scintillation counting; format: ADME, organism-based
[24] = test system: Large intestine; test: Drug uptake in albino F344/DuCrlCrlj rat large intestine assessed as ng equivalent of CS-1036 at 5 mg/kg, po after 336 hrs by liquid scintillation counting; format: ADME, organism-based
[25] = Drug uptake in albino F344/DuCrlCrlj rat eyeball at 5 mg/kg, po after 24 hrs by liquid scintillation counting; format: ADME, organism-based
[26] = Drug uptake in albino F344/DuCrlCrlj rat trachea assessed as ng equivalent of CS-1036 at 5 mg/kg, po after 168 hrs by liquid scintillation counting; format: ADME, organism-based
[27] = test system: Blood; test: Drug uptake in albino F344/DuCrlCrlj rat blood at 5 mg/kg, po after 1 hr by liquid scintillation counting; format: ADME, organism-based; procedure, shortened: as §1
[28] = test system: Heart; test: Drug uptake in albino F344/DuCrlCrlj rat heart at 5 mg/kg, po after 8 hrs by liquid scintillation counting; format: ADME, organism-based
[29] = test system: Spleen; test: Drug uptake in albino F344/DuCrlCrlj rat spleen at 5 mg/kg, po after 336 hrs by liquid scintillation counting; format: ADME, organism-based
[30] = Drug uptake in albino F344/DuCrlCrlj rat skeletal muscle at 5 mg/kg, po after 8 hrs by liquid scintillation counting; format: ADME, organism-based, Muscle tissue
[31] = test system: Heart; test: Drug uptake in albino F344/DuCrlCrlj rat heart at 5 mg/kg, po after 4 hrs by liquid scintillation counting; format: ADME, organism-based
[32] = test system: Large intestine; test: Drug uptake in albino F344/DuCrlCrlj rat large intestine at 5 mg/kg, po after 336 hrs by liquid scintillation counting; format: ADME, organism-based
[33] = test system: Stomach; test: Drug uptake in albino F344/DuCrlCrlj rat stomach assessed as ng equivalent of CS-1036 at 5 mg/kg, po after 336 hrs by liquid scintillation counting; format: ADME, organism-based
[34] = test system: Harderian gland; test: Drug uptake in albino F344/DuCrlCrlj rat harderian gland assessed as ng equivalent of CS-1036 at 5 mg/kg, po after 4 hrs by liquid scintillation counting; format: ADME, organism-based
[35] = test system: Spleen; test: Drug uptake in albino F344/DuCrlCrlj rat spleen assessed as ng equivalent of CS-1036 at 5 mg/kg, po after 168 hrs by liquid scintillation counting; format: ADME, organism-based
[36] = Drug uptake in albino F344/DuCrlCrlj rat testis at 5 mg/kg, po after 72 hrs by liquid scintillation counting; format: ADME, organism-based

Work on C[C@H]1O[C@@H](O[C@H]2[C@H](O)[C@@H](O)[C@@H](O[14C@H]3[14C@H](O)[14CH2]N[14C@@H]3[14CH2]O)O[C@@H]2CO)[C@H](O)[C@@H](O)[C@@H]1O yielded a Radiolabel recovery [1] of 53.3 ngequiv/g, a Radiolabel recovery [2] of 9.95 ngequiv/g and a Radiolabel recovery [3] of 3.3 ngequiv/g. For the same molecule, the Radiolabel recovery [4] was 44.3 ngequiv/ml, the Radiolabel recovery [5] was 26.2 ngequiv/g and the Radiolabel recovery [6] was 90.6 ngequiv/ml. It also gave a Radiolabel recovery [7] of 9.08 ngequiv/g, a Radiolabel recovery [8] of 24 ngequiv/g and a Radiolabel recovery [9] of 903 ngequiv/g. For the same molecule, the Radiolabel recovery [10] was 64.8 ngequiv/g, the Radiolabel recovery [11] was 11.2 ngequiv/g and the Radiolabel recovery [12] was 41.7 ngequiv/g. The Radiolabel recovery [13] was 6.54 ngequiv/g, the Radiolabel recovery [14] was 9 ngequiv/g and the Radiolabel recovery [15] was 13 ngequiv/g. It also gave a Radiolabel recovery [16] of 41.4 ngequiv/g, a Radiolabel recovery [17] of 2.06 ngequiv/g and a Radiolabel recovery [18] of 99.1 ngequiv/g. It also gave a Radiolabel recovery [19] of 0.79 ngequiv/g, a Radiolabel recovery [20] of 11.2 ngequiv/g and a Radiolabel recovery [21] of 15.9 ngequiv/g. It also gave a Radiolabel recovery [22] of 8000 ngequiv/g, a Radiolabel recovery [23] of 2.33 ngequiv/g and a Radiolabel recovery [24] of 6.02 ngequiv/g. For the same molecule, the Radiolabel recovery [25] was 17.4 ngequiv/g, the Radiolabel recovery [26] was 10.4 ngequiv/g and the Radiolabel recovery [27] was 60.5 ngequiv/ml. The Radiolabel recovery [28] was 27.2 ngequiv/g, the Radiolabel recovery [29] was 7.81 ngequiv/g and the Radiolabel recovery [30] was 32.2 ngequiv/g. For the same molecule, the Radiolabel recovery [31] was 36 ngequiv/g, the Radiolabel recovery [32] was 9.86 ngequiv/g and the Radiolabel recovery [33] was 5.1 ngequiv/g. For the same molecule, the Radiolabel recovery [34] was 5.1 ngequiv/g, the Radiolabel recovery [35] was 6.2 ngequiv/g and the Radiolabel recovery [36] was 24.9 ngequiv/g.
